Measured values: ChEMBL document CHEMBL4196017, “Design, synthesis and identification of silicon-containing HCV NS5A inhibitors with pan-genotype activity” (Eur J Med Chem, 2018)
pEC50: −log10 of the molar value.

Assays:
Mus musculus [1] = test: Toxicity in ICR mouse assessed as direct bilirubin level in serum at 150 mg/kg, po administered via gavage once daily for 14 days (reference value: 7.6 +/- 0.59 umol/L); assay type: organism-based; conditions: in vivo, 336 h
Mus musculus [2] = test: Toxicity in ICR mouse assessed as eosinophil level in serum at 150 mg/kg, po administered via gavage once daily for 14 days (reference value: 1.66 +/- 0.54%); assay type: organism-based; conditions: in vivo, 336 h
How it was run: (§1)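 Haematology on abdominal aortic blood taken at necropsy under ether anaesthesia after 14 daily gavage doses (20 ml/kg) in ICR mice, 5 per sex per group, vehicle control. Parameters: WBC, RBC, haemoglobin, platelets, reticulocyte ratio and differential leukocyte counts; mean ± SD, n = 10.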

Mus musculus [3] = test: Toxicity in ICR mouse assessed as total cholesterol level at 150 mg/kg, po administered via gavage once daily for 14 days (reference value: 0.93 +/- 0.31 mmol/L); assay type: organism-based; conditions: in vivo, 336 h
Mus musculus [4] = test: Toxicity in ICR mouse assessed as blood glucose level at 150 mg/kg, po administered via gavage once daily for 14 days (reference value: 3.64 +/- 0.79 umol/L); assay type: organism-based; conditions: in vivo, 336 h
How it was run: (§2)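 ICR mice, 5 males + 5 females per group, dosed by gavage once daily at 150 mg/kg (20 ml/kg) or vehicle for 14 days; killed after the 14th dose; blood from abdominal aorta under ether anaesthesia for hematology and clinical chemistry; mean ± SD, n = 10.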

Mus musculus [5] = test: Toxicity in ICR mouse assessed as gamma glutamyltransferase level in serum at 150 mg/kg, po administered via gavage once daily for 14 days (reference value: 0 U/L); assay type: organism-based; conditions: in vivo, 336 h
Mus musculus [6] = test: Toxicity in ICR mouse assessed as alkaline phosphatase level in serum at 150 mg/kg, po administered via gavage once daily for 14 days (reference value: 114.44 +/- 21.78 U/L); assay type: organism-based; conditions: in vivo, 336 h; how it was run: as §2
Mus musculus [7] = test: Toxicity in ICR mouse assessed as testis weight at 150 mg/kg, po administered via gavage once daily for 14 days (reference value: 0.881 +/- 0.037 g); assay type: organism-based; conditions: in vivo, 336 h
Mus musculus [8] = test: Toxicity in ICR mouse assessed as total protein level in serum at 150 mg/kg, po administered via gavage once daily for 14 days (reference value: 53.97 +/- 1.56 g/l); assay type: organism-based; conditions: in vivo, 336 h
Mus musculus [9] = test: Toxicity in ICR mouse assessed as neutrophil level in serum at 150 mg/kg, po administered via gavage once daily for 14 days (reference value: 27.74 +/- 16.27%); assay type: organism-based; conditions: in vivo, 336 h; how it was run: as §1
Mus musculus [10] = test: Toxicity in ICR mouse assessed as basophil level in serum at 150 mg/kg, po administered via gavage once daily for 14 days (reference value: 0.02 +/- 0.04%); assay type: organism-based; conditions: in vivo, 336 h; how it was run: as §2
Mus musculus [11] = test: Toxicity in ICR mouse assessed as serum glutamate dehydrogenase level at 150 mg/kg, po administered via gavage once daily for 14 days (reference value: 13.78 +/- 2.86 U/L); assay type: organism-based; conditions: in vivo, 336 h
Mus musculus [12] = test: Toxicity in ICR mouse assessed as spleen weight at 150 mg/kg, po administered via gavage once daily for 14 days (reference value: 0.355 +/- 0.1 g); assay type: organism-based; conditions: in vivo, 336 h
Mus musculus [13] = test: Toxicity in ICR mouse assessed as total bilirubin level in serum at 150 mg/kg, po administered via gavage once daily for 14 days (reference value: 9.95 +/- 2.18 umol/L); assay type: organism-based; conditions: in vivo, 336 h
Mus musculus [14] = test: Toxicity in ICR mouse assessed as brain weight at 150 mg/kg, po administered via gavage once daily for 14 days (reference value: 1.686 +/- 0.241 g); assay type: organism-based; conditions: in vivo, 336 h
Mus musculus [15] = test: Toxicity in ICR mouse assessed as triglyceride level at 150 mg/kg, po administered via gavage once daily for 14 days (reference value: 1.67 +/- 0.32 mmol/L); assay type: organism-based; conditions: in vivo, 336 h
Mus musculus [16] = test: Toxicity in ICR mouse assessed as blood urea nitrogen level in serum at 150 mg/kg, po administered via gavage once daily for 14 days (reference value: 10.44 +/- 1.77 mmol/L); assay type: organism-based; conditions: in vivo, 336 h; how it was run: as §2
Mus musculus [17] = test: Toxicity in ICR mouse assessed as lymphocyte level in serum at 150 mg/kg, po administered via gavage once daily for 14 days (reference value: 57.65 +/- 13.53%); assay type: organism-based; conditions: in vivo, 336 h; how it was run: as §1
Mus musculus [18] = test: Toxicity in ICR mouse assessed as heart weight at 150 mg/kg, po administered via gavage once daily for 14 days (reference value: 0.539 +/- 0.094 g); assay type: organism-based; conditions: in vivo, 336 h
Mus musculus [19] = test: Toxicity in ICR mouse assessed as serum creatine kinase level at 150 mg/kg, po administered via gavage once daily for 14 days (reference value: 705.78 +/- 330.84 U/L); assay type: organism-based; conditions: in vivo, 336 h
Mus musculus [20] = test: Toxicity in ICR mouse assessed as ovary weight at 150 mg/kg, po administered via gavage once daily for 14 days (reference value: 0.079 +/- 0.007 g); assay type: organism-based; conditions: in vivo, 336 h
Mus musculus [21] = test: Toxicity in ICR mouse assessed as total bile acid level at 150 mg/kg, po administered via gavage once daily for 14 days (reference value: 5.67 +/- 2.45 umol/L); assay type: organism-based; conditions: in vivo, 336 h
Mus musculus [22] = test: Toxicity in ICR mouse assessed as liver weight at 150 mg/kg, po administered via gavage once daily for 14 days (reference value: 4.365 +/- 0.222 g); assay type: organism-based; conditions: in vivo, 336 h
Mus musculus [23] = test: Toxicity in ICR mouse assessed as thymus weight at 150 mg/kg, po administered via gavage once daily for 14 days (reference value: 0.289 +/- 0.081 g); assay type: organism-based; conditions: in vivo, 336 h
Mus musculus [24] = test: Toxicity in ICR mouse assessed as albumin level in serum at 150 mg/kg, po administered via gavage once daily for 14 days (reference value: 25.87 +/- 1.67 g/l); assay type: organism-based; conditions: in vivo, 336 h; how it was run: as §2
[25] = target: T1, Nonstructural protein 5A (Hepatitis C virus) (UniProt Q5L478); test: Potency index, ratio of ombitasvir IC50 to compound IC50 for inhibition of NS5A in HCV genotype 6a infected in human HuH7 replicon cells expressing HCV genotype 1b chimeric replicon; assay type: cell-based; conditions: Hepatitis C virus subtype 6a
T1 sequence (whole entry): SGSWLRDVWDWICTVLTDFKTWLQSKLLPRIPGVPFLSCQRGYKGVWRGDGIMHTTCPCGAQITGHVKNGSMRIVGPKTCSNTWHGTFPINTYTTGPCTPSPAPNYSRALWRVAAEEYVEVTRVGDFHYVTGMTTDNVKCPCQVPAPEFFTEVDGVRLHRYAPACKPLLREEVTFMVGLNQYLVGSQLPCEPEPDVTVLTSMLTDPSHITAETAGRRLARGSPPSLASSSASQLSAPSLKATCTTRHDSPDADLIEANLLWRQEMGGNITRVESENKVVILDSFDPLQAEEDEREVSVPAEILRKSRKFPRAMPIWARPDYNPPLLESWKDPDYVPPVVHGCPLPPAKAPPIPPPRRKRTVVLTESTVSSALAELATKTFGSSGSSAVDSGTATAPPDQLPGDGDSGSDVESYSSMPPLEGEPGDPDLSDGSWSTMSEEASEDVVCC

Mus musculus [26] = test: Toxicity in ICR mouse assessed as aspartate aminotransferase level in serum at 150 mg/kg, po administered via gavage once daily for 14 days (reference value: 111.44 +/- 32.76 U/L); assay type: organism-based; conditions: in vivo, 336 h; how it was run: as §2
Nonstructural protein 5A = target: T2, Nonstructural protein 5A (Hepatitis C virus, UniProt Q5L478); test: Inhibition of NS5A in HCV genotype 6a; design: species or system Hepatitis C virus subtype 6a
T2 sequence (Q5L478 whole entry): T1 sequence (whole entry)

`CC[Si](CC)(CC)c1ccc(N2[C@H](c3ccc(NC(=O)[C@@H]4CCCN4C(=O)[C@@H](NC(=O)OC)C(C)C)cc3)CC[C@H]2c2ccc(NC(=O)[C@@H]3CCCN3C(=O)[C@@H](NC(=O)OC)C(C)C)cc2)cc1` showed an Activity (Mus musculus [1]) of 8.57 µmol/L, an Activity (Mus musculus [2]) of 1.88% and an Activity (Mus musculus [3]) of 0.85 mmol/L. The Activity (Mus musculus [4]) was 4.18 mmol/L, the Activity (Mus musculus [5]) was 0.03 U/L and the Activity (Mus musculus [6]) was 105.7 U/L. The Activity (Mus musculus [7]) was 0.789 g, the Activity (Mus musculus [8]) was 52.31 g/L and the Activity (Mus musculus [9]) was 33.12%. For the same molecule, the Activity (Mus musculus [10]) was 0.02%, the Activity (Mus musculus [11]) was 15.1 U/L and the Activity (Mus musculus [12]) was 0.345 g. The Activity (Mus musculus [13]) was 11.24 µmol/L, the Activity (Mus musculus [14]) was 1.807 g and the Activity (Mus musculus [15]) was 1.53 mmol/L. The Activity (Mus musculus [16]) was 10.16 mmol/L, the Activity (Mus musculus [17]) was 52.54% and the Activity (Mus musculus [18]) was 0.567 g. It also gave an Activity (Mus musculus [19]) of 953.3 U/L, an Activity (Mus musculus [20]) of 0.097 g and an Activity (Mus musculus [21]) of 10.5 µmol/L. For the same molecule, the Activity (Mus musculus [22]) was 4.346 g, the Activity (Mus musculus [23]) was 0.24 g and the Activity (Mus musculus [24]) was 25.38 g/L. The Ratio IC50 [25] was 7.6 and the Activity (Mus musculus [26]) was 110.6 U/L.
With `COC(=O)N[C@H](C(=O)N1CCC[C@H]1C(=O)Nc1ccc([C@@H]2CC[C@@H](c3ccc(NC(=O)[C@@H]4CCCN4C(=O)[C@@H](NC(=O)OC)C(C)C)cc3)N2c2ccc(C(C)(C)C)cc2)cc1)C(C)C` [OMBITASVIR] the pEC50 (Nonstructural protein 5A) was 10.26.
